Measured values: article PMC7050655 (ChemistryOpen, 2020)

Experiments:
[1] = molecular target: human aminopeptidase N overexpressed in HEK293 cells (Homo sapiens, UniProt P15144); type: biochemical; conditions: for specificity for IRAP over human APN: IRAP versus human APN; for pIC50: human aminopeptidase N overexpressed in HEK293 cells
Procedure, shortened: (§1)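 HEK293T suspension cells were grown in Freestyle medium (37 °C, 8 % CO2, shaken) and transfected with PEI (2 μg/10^6 cells). Plasmid per 10^6 cells was 1.1 μg for human IRAP and 0.7 μg for human APN. Cells were harvested at 48 h. Membranes were prepared as for CHO cells, stored at −80 °C, Dounce-homogenised and diluted in assay buffer. The set-up matched the CHO assay: 1 mM L-Leu-pNA, pH 7.4 Tris/NaCl/PMSF buffer, 405 nm absorbance.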

[2] = molecular target: T1, IRAP (Cricetulus griseus, UniProt A0A8C2M8D5); assay: Enzyme kinetics / competition studies with varied L-Leu-pNA substrate; type: biochemical; conditions: enzyme kinetics experiments
T1 sequence (A0A8C2M8D5 1-1025): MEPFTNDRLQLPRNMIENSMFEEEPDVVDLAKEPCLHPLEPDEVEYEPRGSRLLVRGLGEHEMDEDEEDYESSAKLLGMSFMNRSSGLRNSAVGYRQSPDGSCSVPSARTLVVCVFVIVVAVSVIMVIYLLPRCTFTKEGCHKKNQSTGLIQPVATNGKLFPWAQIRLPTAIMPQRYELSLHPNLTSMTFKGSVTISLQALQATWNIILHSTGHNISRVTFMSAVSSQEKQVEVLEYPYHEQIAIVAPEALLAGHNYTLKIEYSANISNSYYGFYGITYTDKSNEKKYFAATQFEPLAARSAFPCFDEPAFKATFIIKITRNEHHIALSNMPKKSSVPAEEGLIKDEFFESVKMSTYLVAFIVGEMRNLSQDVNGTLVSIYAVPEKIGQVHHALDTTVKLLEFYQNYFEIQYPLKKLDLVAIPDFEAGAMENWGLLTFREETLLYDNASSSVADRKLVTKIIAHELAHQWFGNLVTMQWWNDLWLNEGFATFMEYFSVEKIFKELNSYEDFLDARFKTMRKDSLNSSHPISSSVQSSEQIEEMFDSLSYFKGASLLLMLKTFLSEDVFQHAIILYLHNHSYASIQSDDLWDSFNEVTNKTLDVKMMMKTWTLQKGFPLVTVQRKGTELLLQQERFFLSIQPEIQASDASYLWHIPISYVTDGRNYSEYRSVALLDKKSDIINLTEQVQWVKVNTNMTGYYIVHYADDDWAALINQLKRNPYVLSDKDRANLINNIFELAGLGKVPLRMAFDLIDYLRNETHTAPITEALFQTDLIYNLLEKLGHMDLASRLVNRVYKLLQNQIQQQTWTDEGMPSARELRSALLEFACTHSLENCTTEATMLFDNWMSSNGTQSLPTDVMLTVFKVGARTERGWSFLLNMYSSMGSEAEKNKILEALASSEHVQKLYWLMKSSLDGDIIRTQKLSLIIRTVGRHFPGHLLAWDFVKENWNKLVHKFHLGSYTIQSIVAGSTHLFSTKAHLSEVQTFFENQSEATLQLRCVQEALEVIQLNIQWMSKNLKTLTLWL
Procedure, shortened: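 Inhibitor was serially diluted (39 nM–150 μM), with four technical replicates per substrate level. Absorbance at 405 nm was read every ten minutes. The 150 μM slope defined maximal inhibition and was subtracted. Rates were fitted to uncompetitive, competitive and non-competitive models and compared; per-concentration Michaelis-Menten fits were also made.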

[3] = molecular target: human membrane bound IRAP overexpressed in HEK293 cells (Homo sapiens, UniProt Q9UIQ6); type: biochemical
Procedure, shortened: as §1

[4] = Metabolic stability in human liver microsomes; type: in vitro ADME
Procedure, shortened: (§2)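 Part of an automated 96-well preclinical profiling panel with UPLC-MS/MS read-out. Values are mean and SD from three independent test occasions.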

[5] = Human plasma protein binding; type: in vitro ADME; conditions: PPB (human protein plasma binding)
Procedure, shortened: (§3)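 Part of an automated 96-well profiling panel run in […], reporting fraction unbound and compound stability (% remaining after 18 h). Read-out by UPLC-MS/MS. Values are mean and SD from three independent test occasions.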

[6] = Human plasma stability; type: in vitro ADME; conditions: after 18 h incubation
Procedure, shortened: as §3

[7] = Metabolic stability in rat hepatocytes; type: in vitro ADME; conditions: for hepatocyte CLint: Rat hep. Clint (rat hepatocytes intrinsic clearance), rat hepatocytes; for half-life: Rat hep. t 1/2, rat hepatocytes
Procedure, shortened: as §2

[8] = molecular target: T2, IRAP from CHO cells (Cricetulus griseus, UniProt A0A8C2M8D5); assay: IRAP inhibition, membrane preparations from CHO cells, L-Leu-pNA cleavage; type: biochemical, Chinese hamster
T2 sequence (A0A8C2M8D5 1-1025): T1 sequence (A0A8C2M8D5 1-1025)

human aminopeptidase N overexpressed in HEK293 cells, sequence (P15144 whole entry): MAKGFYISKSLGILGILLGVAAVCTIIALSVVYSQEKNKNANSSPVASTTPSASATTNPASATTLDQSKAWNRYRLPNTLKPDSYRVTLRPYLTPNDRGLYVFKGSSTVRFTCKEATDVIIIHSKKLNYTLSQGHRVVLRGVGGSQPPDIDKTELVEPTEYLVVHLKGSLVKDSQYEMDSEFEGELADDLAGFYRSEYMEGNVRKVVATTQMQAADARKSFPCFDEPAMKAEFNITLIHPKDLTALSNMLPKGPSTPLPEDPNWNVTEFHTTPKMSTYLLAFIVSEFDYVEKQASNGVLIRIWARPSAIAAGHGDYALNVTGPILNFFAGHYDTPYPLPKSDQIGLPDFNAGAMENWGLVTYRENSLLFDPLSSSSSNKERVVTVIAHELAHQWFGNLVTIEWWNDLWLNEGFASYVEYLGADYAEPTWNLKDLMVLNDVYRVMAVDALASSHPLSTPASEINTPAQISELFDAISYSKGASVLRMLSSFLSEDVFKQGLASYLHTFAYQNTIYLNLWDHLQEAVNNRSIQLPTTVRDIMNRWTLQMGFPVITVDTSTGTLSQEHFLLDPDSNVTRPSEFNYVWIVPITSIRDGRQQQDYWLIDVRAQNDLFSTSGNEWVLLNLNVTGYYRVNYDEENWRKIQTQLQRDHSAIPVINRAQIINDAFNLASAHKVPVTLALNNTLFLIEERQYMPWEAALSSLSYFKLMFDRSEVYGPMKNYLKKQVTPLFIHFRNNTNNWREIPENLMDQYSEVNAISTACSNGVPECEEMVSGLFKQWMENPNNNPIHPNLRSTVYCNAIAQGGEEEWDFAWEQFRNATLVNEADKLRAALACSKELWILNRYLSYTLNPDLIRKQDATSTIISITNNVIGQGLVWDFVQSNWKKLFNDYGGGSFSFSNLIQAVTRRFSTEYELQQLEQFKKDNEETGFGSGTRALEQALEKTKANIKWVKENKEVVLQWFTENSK
human membrane bound IRAP overexpressed in HEK293 cells, sequence (Q9UIQ6 whole entry): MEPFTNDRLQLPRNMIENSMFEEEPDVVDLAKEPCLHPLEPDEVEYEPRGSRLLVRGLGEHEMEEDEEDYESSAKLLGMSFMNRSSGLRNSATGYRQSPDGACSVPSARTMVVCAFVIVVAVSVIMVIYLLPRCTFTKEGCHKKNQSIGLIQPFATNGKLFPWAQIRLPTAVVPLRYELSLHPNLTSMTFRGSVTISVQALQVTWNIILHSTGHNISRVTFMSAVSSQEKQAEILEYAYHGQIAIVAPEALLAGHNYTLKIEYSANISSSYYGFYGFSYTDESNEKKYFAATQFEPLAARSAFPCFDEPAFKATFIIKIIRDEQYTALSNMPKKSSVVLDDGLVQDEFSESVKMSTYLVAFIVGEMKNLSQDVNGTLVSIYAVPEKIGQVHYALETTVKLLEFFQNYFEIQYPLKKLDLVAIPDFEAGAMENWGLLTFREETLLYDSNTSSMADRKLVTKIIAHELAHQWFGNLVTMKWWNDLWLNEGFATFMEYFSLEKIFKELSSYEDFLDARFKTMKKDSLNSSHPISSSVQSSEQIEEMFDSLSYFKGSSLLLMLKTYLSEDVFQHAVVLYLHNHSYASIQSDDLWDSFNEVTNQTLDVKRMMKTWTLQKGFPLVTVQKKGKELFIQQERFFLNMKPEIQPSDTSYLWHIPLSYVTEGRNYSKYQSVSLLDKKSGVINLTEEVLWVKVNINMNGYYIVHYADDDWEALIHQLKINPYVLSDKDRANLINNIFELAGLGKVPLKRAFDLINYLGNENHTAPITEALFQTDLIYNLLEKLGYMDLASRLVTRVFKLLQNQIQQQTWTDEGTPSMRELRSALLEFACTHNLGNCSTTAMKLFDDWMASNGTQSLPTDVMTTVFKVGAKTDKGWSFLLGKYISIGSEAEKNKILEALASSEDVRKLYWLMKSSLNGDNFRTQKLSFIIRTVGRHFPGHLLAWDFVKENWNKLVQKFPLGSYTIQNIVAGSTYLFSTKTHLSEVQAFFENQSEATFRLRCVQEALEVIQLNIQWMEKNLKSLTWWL

| specificity for IRAP over human APN [1] | pIC50 [1] | mode of inhibition versus L-Leu-pNA [2] | IC50 [3] [µM] | half-life [4] [min] | microsomal CLint [4] [µL/min/mg] | fraction unbound [5] | Plasma stab (human plasma stability) [6] [% compound remaining] | loss of activity on hIRAP compared to IRAP from CHO-cells ([3]; hIRAP versus CHO IRAP) [fold] | hepatocyte CLint [7] [µL/min/1e6 cells] | half-life [7] [min] | decrease of activity compared to compound 1 [8] | SMILES |
| --- | --- | --- | --- | --- | --- | --- | --- | --- | --- | --- | --- | --- |
| specificity for IRAP over human APN | Inactive | uncompetitive inhibitor | 5.01 |  |  |  |  |  |  |  |  | CN1C(=O)C2(Nc3ccccc3C(=O)N2Cc2ccccc2)c2cc(Br)ccc21 (racemic) [Compound 32, 3′‐Benzyl‐5‐bromo‐1‐methyl‐1′H‐spiro[indoline‐3,2′‐quinazoline]‐2,4′(3′H)‐dione] |
| specificity for IRAP over human APN | completely inactive |  | 31.6 | < 2.3 | > 300 | 0.098 ± 0.02 | 100±5 | 10 to 15 | 114 ± 4 | 6.1 ± 0.2 |  | Cc1ccc(N2C(=O)c3ccccc3NC23C(=O)N(C)c2ccc([N+](=O)[O-])cc23)cc1 (stereo not shown) [Compound 7, 1‐Methyl‐5‐nitro‐3′‐(p‐tolyl)‐1′H‐spiro[indoline‐3,2′‐quinazoline]‐2,4′(3′H)‐dione] |
|  |  |  |  |  |  |  |  |  |  |  | tenfold | COc1ccc2c(c1)C1(Nc3ccccc3C(=O)N1c1ccc(C)cc1)C(=O)N2C (stereo not shown) [Compound 9, 5‐Methoxy‐1‐methyl‐3′‐(p‐tolyl)‐1′H‐spiro[indoline‐3,2′‐quinazoline]‐2,4′(3′H)‐dione] |
|  |  |  |  |  |  |  |  |  |  |  | tenfold | Cc1ccc(N2C(=O)c3ccccc3NC23C(=O)N(C)c2ccc(C)cc23)cc1 (stereo not shown) [Compound 10, 1,5‐Dimethyl‐3′‐(p‐tolyl)‐1′H‐spiro[indoline‐3,2′‐quinazoline]‐2,4′(3′H)‐dione] |
|  |  |  |  | < 2.3 | > 300 | 0.0025 to 0.032 | 102±25 |  | > 300 | < 2.3 |  | CCc1ccccc1-c1ccc2c(c1)C1(Nc3ccccc3C(=O)N1c1ccc(C)cc1)C(=O)N2C (stereo not shown) [Compound 15, 5‐(2‐Ethylphenyl)‐1‐methyl‐3′‐(p‐tolyl)‐1′H‐spiro[indoline‐3,2′‐quinazoline]‐2,4′(3′H)‐dione] |
| specificity for IRAP over human APN | Inactive |  | 31.6 | < 2.3 | > 300 | 0.055 ± 0.004 | 97±15 |  | 84 ± 14 | 8.5 ± 1.6 |  | CN1C(=O)C2(Nc3ccccc3C(=O)N2Cc2cccnc2)c2cc(Br)ccc21 (stereo not shown) [Compound 36, 5‐Bromo‐1‐methyl‐3′‐(pyridin‐3‐ylmethyl)‐1′H‐spiro[indoline‐3,2′‐quinazoline]‐2,4′(3′H)‐dione] |
| specificity for IRAP over human APN | Inactive |  | 12.6 | < 2.3 | > 300 | 0.041 ± 0.008 | 98±3 |  | 132 ± 39 | 5.5 ± 1.4 |  | CN1C(=O)C2(Nc3ccccc3C(=O)N2Cc2ccco2)c2cc(Br)ccc21 (stereo not shown) [Compound 37, 5‐Bromo‐3′‐(furan‐2‐ylmethyl)‐1‐methyl‐1′H‐spiro[indoline‐3,2′‐quinazoline]‐2,4′(3′H)‐dione] |
|  |  |  |  | < 2.3 | > 300 | 0.019 ± 0.004 | 105±7 |  | 248 ± 5 | 2.8 ± 0.06 |  | CCCCN1C(=O)c2ccccc2NC12C(=O)N(C)c1ccc(Br)cc12 (stereo not shown) [Compound 38, 5‐Bromo‐3′‐butyl‐1‐methyl‐1′H‐spiro[indoline‐3,2′‐quinazoline]‐2,4′(3′H)‐dione] |
| specificity for IRAP over human APN | Inactive |  | 50.1 | < 2.3 | > 300 | 0.14 ± 0.006 | 99±1 |  | 91 ± 8 | 7.6 ± 0.6 |  | COCCN1C(=O)c2ccccc2NC12C(=O)N(C)c1ccc(Br)cc12 (stereo not shown) [Compound 39, 5‐Bromo‐3′‐(2‐methoxyethyl)‐1‐methyl‐1′H‐spiro[indoline‐3,2′‐quinazoline]‐2,4′(3′H)‐dione] |
| specificity for IRAP over human APN | Inactive |  | 39.8 | 8.6 ± 1 | 81 ± 10 | 0.4 ± 0.04 | 95±2 |  | 136 ± 22 | 5.2 ± 0.9 |  | CN(C)CCN1C(=O)c2ccccc2NC12C(=O)N(C)c1ccc(Br)cc12 (stereo not shown) [Compound 40, 5‐Bromo‐3′‐(2‐(dimethylamino)ethyl)‐1‐methyl‐1′H‐spiro[indoline‐3,2′‐quinazoline]‐2,4′(3′H)‐dione] |
